Reference: PMC3951244 (Bioorganic & medicinal chemistry letters, 2014)

Experiments:
CYP = CYP inhibition profile; format: in vitro ADME
GlyT1 = molecular target: T1, GlyT1 (Homo sapiens, UniProt P48067); test: Enzyme kinetics of [14C]-glycine transport; format: biochemical; settings: [14C]-glycine transport kinetics; 120 nM 12b in Fig. 3
T1 sequence (P48067 1-706): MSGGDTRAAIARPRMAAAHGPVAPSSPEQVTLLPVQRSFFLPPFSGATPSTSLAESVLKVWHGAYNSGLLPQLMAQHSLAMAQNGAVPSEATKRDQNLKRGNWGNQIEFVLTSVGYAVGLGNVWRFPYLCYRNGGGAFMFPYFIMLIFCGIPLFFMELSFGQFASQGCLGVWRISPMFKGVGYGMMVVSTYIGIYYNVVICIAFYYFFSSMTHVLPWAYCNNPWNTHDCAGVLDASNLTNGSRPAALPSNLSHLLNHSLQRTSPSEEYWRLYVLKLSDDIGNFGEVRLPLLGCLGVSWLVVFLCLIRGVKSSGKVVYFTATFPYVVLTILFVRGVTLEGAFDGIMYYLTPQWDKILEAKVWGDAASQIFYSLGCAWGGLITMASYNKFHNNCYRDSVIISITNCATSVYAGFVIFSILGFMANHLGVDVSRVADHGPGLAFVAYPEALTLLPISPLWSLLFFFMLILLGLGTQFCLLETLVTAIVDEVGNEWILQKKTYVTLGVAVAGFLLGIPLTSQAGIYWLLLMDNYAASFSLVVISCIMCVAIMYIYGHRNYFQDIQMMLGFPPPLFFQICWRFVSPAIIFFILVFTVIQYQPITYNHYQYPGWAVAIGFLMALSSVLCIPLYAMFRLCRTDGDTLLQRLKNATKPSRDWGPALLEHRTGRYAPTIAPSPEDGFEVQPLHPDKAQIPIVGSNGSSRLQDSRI
Method in brief: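 Saturation curves of [14C]-glycine transport were run with either vehicle or 120 nM test compound. Inhibition mode relative to glycine was assessed from an Eadie-Hoffstee plot of the transport data.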

Row | Structure (SMILES) | IC50 (CYP) [µM] | Mechanism of GlyT1 inhibition with respect to glycine (GlyT1)
1 | Cn1cnc(S(=O)(=O)N2CC(C(NC(=O)c3ccc(Cl)cc3Cl)c3ccccn3)C2)c1 (stereo not drawn) [Compound 27c] | > 10 | –
2 | Cn1cnc(S(=O)(=O)N2CC3CCC(NC(=O)c4ccccc4C(F)(F)F)C3C2)c1 (stereo not drawn) [Compound 12b] | – | competitively inhibits
3 | Cn1cnc(S(=O)(=O)N2CC3CCC(NC(=O)c4ccc(Cl)cc4Cl)C3C2)c1 (stereo not drawn) [Compound 12a] | > 10 | –
